Assay results published in ChEMBL document CHEMBL4184325, “Discovery of 4,7-Diamino-5-(4-phenoxyphenyl)-6-methylene-pyrimido[5,4- b]pyrrolizines as Novel Bruton's Tyrosine Kinase Inhibitors” (J Med Chem, 2018).
The source made the active and inactive calls. The rule behind the calls is not given here.

Legend:
[1] = system: Rattus norvegicus; assay: AUC (0 to infinity) in rat at 3 mg/kg, po; type: ADME, organism-based; parameters: dose 3 mg/kg, time infinity, route oral; conditions: in vivo
In short: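 Rats dosed orally at 3 mg/kg; vehicle DMSO, Tween 80, normal saline; values are the average of three determinations.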

[2] = system: Rattus norvegicus; assay: Oral bioavailability in rat at 3 mg/kg; type: ADME, organism-based; conditions: in vivo
In short: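 Rats were given compound at 1 mg/kg iv or 3 mg/kg po. Vehicle was DMSO, Tween 80 and normal saline. Values are the average of three determinations.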

[3] = Drug metabolism in mouse liver microsomes assessed as (S,E)-N-(4-amino-6-methylene-5-(4-phenoxyphenyl)-7,8-dihydro-6H-pyrimido[5,4-b]pyrrolizin-7-yl)-3-hydroxyacrylamide formation after 3 hrs; type: ADME, microsome
[4] = molecular target: T1, Receptor-type tyrosine-protein kinase FLT3 (Homo sapiens, UniProt P36888); assay: Inhibition of recombinant human FLT3 using Poly(Glu, Tyr) 4:1 as substrate after 1 hr by ELISA
T1 sequence (P36888 whole entry): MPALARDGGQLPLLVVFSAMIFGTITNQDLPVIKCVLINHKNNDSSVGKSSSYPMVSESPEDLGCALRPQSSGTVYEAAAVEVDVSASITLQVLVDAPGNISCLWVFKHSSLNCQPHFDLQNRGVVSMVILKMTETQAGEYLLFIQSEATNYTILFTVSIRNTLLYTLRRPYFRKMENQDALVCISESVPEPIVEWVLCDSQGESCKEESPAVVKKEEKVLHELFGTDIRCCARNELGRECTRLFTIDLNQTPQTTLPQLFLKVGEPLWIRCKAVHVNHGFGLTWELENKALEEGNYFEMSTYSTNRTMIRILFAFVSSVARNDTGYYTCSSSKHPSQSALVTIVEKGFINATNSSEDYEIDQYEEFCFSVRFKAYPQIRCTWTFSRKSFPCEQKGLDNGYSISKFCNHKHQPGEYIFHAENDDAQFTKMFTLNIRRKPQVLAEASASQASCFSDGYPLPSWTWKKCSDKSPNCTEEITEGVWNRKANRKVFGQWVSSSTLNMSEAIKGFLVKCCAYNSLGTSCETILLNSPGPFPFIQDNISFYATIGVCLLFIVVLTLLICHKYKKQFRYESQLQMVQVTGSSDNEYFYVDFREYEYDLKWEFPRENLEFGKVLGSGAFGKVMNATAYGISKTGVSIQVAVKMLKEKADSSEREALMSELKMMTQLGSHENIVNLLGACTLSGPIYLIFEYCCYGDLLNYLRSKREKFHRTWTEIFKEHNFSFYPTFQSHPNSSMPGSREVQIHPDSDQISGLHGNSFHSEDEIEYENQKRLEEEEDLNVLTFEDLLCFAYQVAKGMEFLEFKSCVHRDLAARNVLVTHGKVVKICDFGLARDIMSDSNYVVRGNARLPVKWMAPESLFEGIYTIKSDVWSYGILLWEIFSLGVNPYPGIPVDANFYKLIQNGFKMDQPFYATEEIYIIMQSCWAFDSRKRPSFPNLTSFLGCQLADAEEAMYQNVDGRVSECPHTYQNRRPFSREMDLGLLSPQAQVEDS
In short: (§1)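 Kinase activity was measured by ELISA on wells precoated with 20 µg/mL poly(Glu,Tyr) 4:1. Enzyme was incubated with compound in 50 mM HEPES pH 7.4, 20 mM MgCl2, 0.1 mM MnCl2, 0.2 mM Na3VO4, 1 mM DTT with 5 µM ATP at 37 °C for 1 h. Phosphotyrosine was detected with PY99 antibody, HRP secondary and OPD, read at A492. IC50 is the mean of duplicates.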

[5] = molecular target: Receptor tyrosine-protein kinase erbB-2 (Homo sapiens, UniProt P04626); assay: Inhibition of recombinant human ErbB2 using Poly(Glu, Tyr) 4:1 as substrate after 1 hr by ELISA; in short: as §1
[6] = system: TMD8; assay: Cell cycle arrest in human TMD8 cells assessed as accumulation at G1 phase at 10 nM after 48 hrs by propidium iodide staining-based flow cytometric method (reference value: 51.33%); type: functional
[7] = molecular target: T2, Tyrosine-protein kinase BTK (Homo sapiens, UniProt Q06187); assay: Inhibition of recombinant human BTK using Poly(Glu, Tyr) 4:1 as substrate after 1 hr by ELISA
[8] = system: TMD8; assay: Induction of apoptosis in human TMD8 cells assessed as late apoptotic cells at 1000 nM after 72 hrs by Annexin-FITC/propidium iodide staining-based flow cytometric method (reference value: 3.2%); type: functional
[9] = molecular target: Receptor tyrosine-protein kinase erbB-4 (Homo sapiens, UniProt Q15303); assay: Inhibition of recombinant human ErbB4 using Poly(Glu, Tyr) 4:1 as substrate after 1 hr by ELISA; in short: as §1
[10] = molecular target: T2, Tyrosine-protein kinase BTK; assay: Inhibition of BTK autophosphorylation at Y223 in human TMD8 cells after 4 hrs by Western blot method
[11] = system: Ramos; assay: Antiproliferative activity against human Ramos cells after 72 hrs by MTT assay; type: functional, cell-based
In short: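 Cells grown in RPMI-1640 with FBS at 37 °C, 5% CO2. Seeded and grown 2 h, then treated with various concentrations in PBS solution, each in triplicate, and cultured a further 72 h. Viability read by MTT. IC50 from the Logit method, given as mean ± SD of three independent determinations.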

[12] = system: Mus musculus; assay: In vivo inhibition of BTK in human TMD8 cells xenografted in CB17 SCID nude mouse assessed as decrease in PLCgamma2 phosphorylation at Y759 at 15 mg/kg, […] by Western blot method; type: functional, organism-based
[13] = molecular target: Platelet-derived growth factor receptor beta (Homo sapiens, UniProt P09619); assay: Inhibition of recombinant human PDGFR-beta using Poly(Glu, Tyr) 4:1 as substrate after 1 hr by ELISA
[14] = system: TMD8; assay: Cell cycle arrest in human TMD8 cells assessed as accumulation at G1 phase at 1 nM after 48 hrs by propidium iodide staining-based flow cytometric method (reference value: 51.33%); type: functional
[15] = system: TMD8; assay: Cell cycle arrest in human TMD8 cells assessed as accumulation at S phase at 1 nM after 48 hrs by propidium iodide staining-based flow cytometric method (reference value: 34.15%); type: functional

T2 sequence (Q06187 whole entry): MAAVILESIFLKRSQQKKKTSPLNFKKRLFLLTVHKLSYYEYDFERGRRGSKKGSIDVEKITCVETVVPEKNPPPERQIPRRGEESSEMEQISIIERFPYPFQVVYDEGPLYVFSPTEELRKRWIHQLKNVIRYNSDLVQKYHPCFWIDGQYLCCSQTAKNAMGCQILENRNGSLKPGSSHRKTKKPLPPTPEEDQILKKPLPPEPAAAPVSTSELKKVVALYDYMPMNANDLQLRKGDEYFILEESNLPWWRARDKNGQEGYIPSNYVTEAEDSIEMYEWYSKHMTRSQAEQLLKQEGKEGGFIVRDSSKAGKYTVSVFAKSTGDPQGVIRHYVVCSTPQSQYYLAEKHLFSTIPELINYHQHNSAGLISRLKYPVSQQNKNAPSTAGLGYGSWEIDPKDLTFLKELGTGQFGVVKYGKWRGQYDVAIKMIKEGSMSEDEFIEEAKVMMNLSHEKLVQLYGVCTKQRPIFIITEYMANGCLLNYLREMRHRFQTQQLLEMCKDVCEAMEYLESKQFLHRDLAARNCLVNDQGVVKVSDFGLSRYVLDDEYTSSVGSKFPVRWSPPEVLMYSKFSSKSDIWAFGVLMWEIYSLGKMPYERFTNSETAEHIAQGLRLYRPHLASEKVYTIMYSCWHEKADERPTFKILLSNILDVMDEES
Receptor tyrosine-protein kinase erbB-4, sequence (Q15303 whole entry): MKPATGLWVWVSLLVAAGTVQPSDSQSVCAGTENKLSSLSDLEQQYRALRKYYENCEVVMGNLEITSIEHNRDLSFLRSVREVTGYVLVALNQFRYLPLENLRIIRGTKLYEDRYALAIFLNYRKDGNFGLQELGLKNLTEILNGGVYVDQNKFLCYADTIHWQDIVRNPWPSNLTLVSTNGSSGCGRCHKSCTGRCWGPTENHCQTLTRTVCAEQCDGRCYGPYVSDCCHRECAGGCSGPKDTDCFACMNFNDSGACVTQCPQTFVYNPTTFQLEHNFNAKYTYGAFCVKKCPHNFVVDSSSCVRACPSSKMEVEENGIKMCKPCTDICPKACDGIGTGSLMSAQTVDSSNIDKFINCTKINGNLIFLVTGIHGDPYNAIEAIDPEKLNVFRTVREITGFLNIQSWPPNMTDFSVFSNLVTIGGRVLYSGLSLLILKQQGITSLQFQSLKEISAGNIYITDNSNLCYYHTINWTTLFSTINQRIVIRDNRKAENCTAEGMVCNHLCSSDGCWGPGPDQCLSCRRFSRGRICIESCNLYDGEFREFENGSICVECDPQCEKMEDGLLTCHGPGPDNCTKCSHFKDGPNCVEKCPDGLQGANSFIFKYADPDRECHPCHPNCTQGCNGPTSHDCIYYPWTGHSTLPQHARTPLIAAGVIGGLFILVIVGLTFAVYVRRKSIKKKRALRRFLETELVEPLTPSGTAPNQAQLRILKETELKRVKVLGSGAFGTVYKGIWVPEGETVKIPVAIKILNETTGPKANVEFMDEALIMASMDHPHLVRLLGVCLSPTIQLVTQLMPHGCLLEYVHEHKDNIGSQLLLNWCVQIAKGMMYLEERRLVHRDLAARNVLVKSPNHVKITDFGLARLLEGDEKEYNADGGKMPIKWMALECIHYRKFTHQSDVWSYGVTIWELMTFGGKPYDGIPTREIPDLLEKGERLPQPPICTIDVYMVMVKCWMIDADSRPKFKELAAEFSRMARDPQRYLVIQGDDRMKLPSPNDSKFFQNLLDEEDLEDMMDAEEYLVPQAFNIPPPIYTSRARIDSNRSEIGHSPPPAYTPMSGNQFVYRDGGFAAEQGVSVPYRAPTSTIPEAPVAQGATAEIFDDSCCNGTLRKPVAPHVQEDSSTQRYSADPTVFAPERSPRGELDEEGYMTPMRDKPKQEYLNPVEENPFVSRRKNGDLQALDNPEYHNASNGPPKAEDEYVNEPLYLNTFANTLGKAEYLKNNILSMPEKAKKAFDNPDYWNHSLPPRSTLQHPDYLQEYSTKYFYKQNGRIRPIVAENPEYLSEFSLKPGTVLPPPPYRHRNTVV
Platelet-derived growth factor receptor beta, sequence (P09619 whole entry): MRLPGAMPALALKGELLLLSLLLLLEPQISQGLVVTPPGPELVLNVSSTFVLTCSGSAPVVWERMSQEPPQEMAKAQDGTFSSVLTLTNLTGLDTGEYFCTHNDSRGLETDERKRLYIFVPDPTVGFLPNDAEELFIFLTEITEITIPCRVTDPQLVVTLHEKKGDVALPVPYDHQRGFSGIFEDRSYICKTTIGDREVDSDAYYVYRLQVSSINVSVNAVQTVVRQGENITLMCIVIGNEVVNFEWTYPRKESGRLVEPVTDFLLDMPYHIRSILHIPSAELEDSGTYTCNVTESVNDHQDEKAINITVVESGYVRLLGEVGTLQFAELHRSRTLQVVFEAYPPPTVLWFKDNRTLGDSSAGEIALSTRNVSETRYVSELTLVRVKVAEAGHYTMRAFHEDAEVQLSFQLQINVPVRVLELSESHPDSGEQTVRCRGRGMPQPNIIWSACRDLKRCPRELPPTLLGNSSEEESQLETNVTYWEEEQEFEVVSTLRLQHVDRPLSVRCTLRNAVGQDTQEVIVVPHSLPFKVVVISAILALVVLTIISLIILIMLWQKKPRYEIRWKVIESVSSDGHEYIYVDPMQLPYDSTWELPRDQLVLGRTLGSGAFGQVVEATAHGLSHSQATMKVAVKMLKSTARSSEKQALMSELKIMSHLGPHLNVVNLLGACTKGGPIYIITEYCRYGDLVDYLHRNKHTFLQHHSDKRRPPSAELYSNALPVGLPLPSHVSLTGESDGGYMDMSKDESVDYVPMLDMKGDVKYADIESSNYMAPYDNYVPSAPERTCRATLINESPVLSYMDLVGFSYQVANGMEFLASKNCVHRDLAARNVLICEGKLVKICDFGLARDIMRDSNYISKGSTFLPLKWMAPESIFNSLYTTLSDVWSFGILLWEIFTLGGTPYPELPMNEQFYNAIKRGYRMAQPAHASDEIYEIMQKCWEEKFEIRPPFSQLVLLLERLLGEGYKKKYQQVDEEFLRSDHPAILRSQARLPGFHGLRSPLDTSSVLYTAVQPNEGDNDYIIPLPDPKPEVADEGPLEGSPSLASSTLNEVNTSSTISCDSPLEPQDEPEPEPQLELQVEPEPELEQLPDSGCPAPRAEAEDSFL
Receptor tyrosine-protein kinase erbB-2, sequence (P04626 whole entry): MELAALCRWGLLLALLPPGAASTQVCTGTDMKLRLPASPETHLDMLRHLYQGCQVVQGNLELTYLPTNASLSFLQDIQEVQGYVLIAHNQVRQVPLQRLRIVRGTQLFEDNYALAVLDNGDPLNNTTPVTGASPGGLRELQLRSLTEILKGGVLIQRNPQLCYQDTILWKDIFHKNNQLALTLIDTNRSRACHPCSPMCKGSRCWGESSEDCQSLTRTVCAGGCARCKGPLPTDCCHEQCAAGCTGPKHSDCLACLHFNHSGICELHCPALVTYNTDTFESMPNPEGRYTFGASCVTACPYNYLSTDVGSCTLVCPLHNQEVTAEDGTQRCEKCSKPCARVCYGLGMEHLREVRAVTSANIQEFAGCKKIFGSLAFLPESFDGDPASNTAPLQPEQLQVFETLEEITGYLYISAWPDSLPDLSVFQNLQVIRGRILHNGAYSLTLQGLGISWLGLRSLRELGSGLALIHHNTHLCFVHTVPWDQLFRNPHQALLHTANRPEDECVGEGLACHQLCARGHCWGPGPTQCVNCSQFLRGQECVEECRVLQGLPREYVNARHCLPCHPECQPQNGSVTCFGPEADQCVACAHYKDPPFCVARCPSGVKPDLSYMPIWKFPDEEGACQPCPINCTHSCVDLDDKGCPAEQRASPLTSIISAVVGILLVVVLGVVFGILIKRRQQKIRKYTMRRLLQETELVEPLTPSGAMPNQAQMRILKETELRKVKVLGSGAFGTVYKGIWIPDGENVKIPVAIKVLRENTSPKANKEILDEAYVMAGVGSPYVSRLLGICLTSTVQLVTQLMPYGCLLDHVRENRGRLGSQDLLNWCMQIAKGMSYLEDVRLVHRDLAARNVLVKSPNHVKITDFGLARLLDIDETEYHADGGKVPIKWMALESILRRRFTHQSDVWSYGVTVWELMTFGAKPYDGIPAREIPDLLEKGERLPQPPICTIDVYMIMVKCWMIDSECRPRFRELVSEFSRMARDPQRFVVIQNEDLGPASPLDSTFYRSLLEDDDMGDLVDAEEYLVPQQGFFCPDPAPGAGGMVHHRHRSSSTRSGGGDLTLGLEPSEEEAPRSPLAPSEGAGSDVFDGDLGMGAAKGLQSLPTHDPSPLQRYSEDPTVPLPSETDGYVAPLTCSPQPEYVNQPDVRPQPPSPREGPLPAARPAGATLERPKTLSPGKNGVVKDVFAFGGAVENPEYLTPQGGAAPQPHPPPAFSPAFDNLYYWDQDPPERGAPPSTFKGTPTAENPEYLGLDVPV

AUC [1]: 211 ng·h/mL
F [2]: 18.3%
Drug metabolism [3]: Metabolite_Detected
IC50 [4]: 55 nM
IC50 [5]: 23.2 nM
IC50 [7]: 0.4 nM
IC50 [9]: 0.6 nM
IC50 [10]: < 10 nM
IC50 [11]: 5030 nM
IC50 [13]: 215 nM
SMILES: C=CC(=O)N[C@@H]1Cn2c(c(-c3ccc(Oc4ccccc4)cc3)c3c(N)ncnc32)C1=C
Activity [6]: 76.32%
Activity [8]: 27.9%
inhibition [12]: Active
Activity [14]: 57.41%
Activity [15]: 25.22%
